Assay results: ChEMBL document CHEMBL1121902 (J Med Chem, 1981)
Counter-ions that a name gives are not always drawn. Blank lines part the entries; values can stand above or below the molecule they belong to.

How the values were obtained:
[1] = Partition coefficient (logD7.4); format: physicochemical; settings: octanol/water, pH 7.4
In short: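 Distribution between 1-octanol and 0.16 M pH 7.4 phosphate buffer (mutually presaturated). Compound at 10^-4 M in buffer was shaken 15 min with an equal volume of octanol, then centrifuged 10 min. Run in triplicate.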

[2] = Beta adrenergic receptor antagonist potency relative to propranolol.; format: functional
In short: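 Pentobarbital-anesthetized mongrel dogs. Isoproterenol dose-response curves (heart rate, contractile force, femoral artery flow) repeated after cumulative doses of 10, 100 and 1000 µg/kg of racemic hydrochloride in isotonic saline. Apparent pA2 taken from the curve shifts. […] One compound per dog, four dogs each.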

Canis familiaris [3] = species on record: Canis familiaris; assay: Vasodilator potency relative to propranolol.; format: functional, Canis lupus familiaris
In short: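 Anesthetized mongrel dogs with a vascularly isolated, pump-perfused hindlimb at constant blood flow; the read-out is the fall in perfusion pressure. Bolus intraarterial injections in isotonic saline into the perfusion system, lowest doses first, compound order randomized at each level; four dogs. Dose to lower pressure 55 mmHg determined.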

Canis familiaris [4] = assay: Compound was tested for its ability to block isoproterenol-induced contractile force in anesthetized dogs.; settings: Canis lupus familiaris, read-out: pA2 app (converted)
Canis familiaris [5] = assay: Compound was tested for its ability to block isoproterenol-induced increases in heart rate(HR) in anesthetized dogs.; settings: Canis lupus familiaris, read-out: pA2 app (converted)
Canis familiaris [6] = assay: Concentration required to decrease hindlimb perfusion pressure(55 mmHg) in anesthetized dogs after intra arterial administration.; format: functional, Canis lupus familiaris, Artery
In short: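 Anesthetized mongrel dogs, vascularly isolated pump-perfused hindlimb held at constant blood flow. Vascular resistance was read as change in perfusion pressure. Bolus intraarterial injections into the perfusion circuit, drugs in isotonic saline, rising doses with compound order randomized at each level. Dose to lower perfusion pressure by 55 mmHg was taken. Four dogs, mean ± SE.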

Canis familiaris [7] = assay: Compound was tested for its ability to block isoproterenol-induced vasodilation in anesthetized dogs.; settings: Canis lupus familiaris, read-out: pA2 app (converted)

Compound: CC(C)NCC(O)COc1cccc2ccc(O)cc12 (stereo not given)
logD [1]: 0.62
Relative potency [2]: 0.95
Relative potency (Canis familiaris [3]): 0.2
Kb (Canis familiaris [4]): 17.4 nM
Kb (Canis familiaris [5]): 56.2 nM
Dose (Canis familiaris [6]): 2.8 mg
Kb (Canis familiaris [7]): 26.3 nM

Compound: CC(C)NCC(O)COc1cccc2c(O)cccc12 (stereo not given)
logD [1]: 0.56
Relative potency [2]: 0.56
Relative potency (Canis familiaris [3]): 0.28
Kb (Canis familiaris [4]): 32.4 nM
Kb (Canis familiaris [5]): 75.9 nM
Dose (Canis familiaris [6]): 1.95 mg
Kb (Canis familiaris [7]): 20.9 nM

Compound: CC(C)NCC(O)COc1cccc2cccc(O)c12 (stereo not given)
logD [1]: 1.4
Relative potency [2]: 0.17
Relative potency (Canis familiaris [3]): 0.94
Kb (Canis familiaris [4]): 155 nM
Kb (Canis familiaris [5]): 229 nM
Dose (Canis familiaris [6]): 0.58 mg
Kb (Canis familiaris [7]): 55 nM

Compound: CC(C)NCC(O)COc1c(O)ccc2ccccc12 (stereo not given)
logD [1]: 1.66
Relative potency [2]: 0.03
Relative potency (Canis familiaris [3]): 1.07
Kb (Canis familiaris [4]): 646 nM
Kb (Canis familiaris [5]): 1350 nM
Dose (Canis familiaris [6]): 0.52 mg
Kb (Canis familiaris [7]): 468 nM

Compound: CC(C)NCC(O)COc1cccc2ccccc12 (stereo not given) [PROPRANOLOL]
Dose (Canis familiaris [6]): 0.55 mg

The next lines start with results.

logD [1]: 0.57
Relative potency [2]: 0.16
Compound: CC(C)NCC(O)COc1cc(O)cc2ccccc12 (stereo not given)
Relative potency (Canis familiaris [3]): 0.06
Kb (Canis familiaris [4]): 107 nM
Kb (Canis familiaris [5]): 288 nM
Dose (Canis familiaris [6]): 10 mg
Kb (Canis familiaris [7]): 58.9 nM

logD [1]: 0.53
Relative potency [2]: 0.77
Compound: CC(C)NCC(O)COc1ccc(O)c2ccccc12 (stereo not given) [4-HYDROXYPROPRANOLOL SULFATE]
Relative potency (Canis familiaris [3]): 0.13
Kb (Canis familiaris [4]): 28.8 nM
Kb (Canis familiaris [5]): 45.7 nM
Dose (Canis familiaris [6]): 4.35 mg
Kb (Canis familiaris [7]): 31.6 nM

logD [1]: 0.46
Relative potency [2]: 3.82
Compound: CC(C)NCC(O)COc1cccc2cc(O)ccc12 (stereo not given)
Relative potency (Canis familiaris [3]): 0.22
Kb (Canis familiaris [4]): 4.37 nM
Kb (Canis familiaris [5]): 9.77 nM
Dose (Canis familiaris [6]): 2.45 mg
Kb (Canis familiaris [7]): 4.47 nM
